According to PubChem BioAssay AID493150 (Broad Institute, 2011):
Where “and” joins values, the source holds several entries; their conditions need not be identical. Equal entries are not always repeated. Inconclusive results are not listed. Calls of active or inactive are those of the source.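 The calls were made as follows: active = compound whose fitted half-maximal growth inhibition concentration stays within ten times its top tested dose in every replicate test; inconclusive = replicate tests disagree, or flat partial inhibition, or poor curve fit; inactive = every replicate test inactive, including wrong-direction or flat responses.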

Test system: C. albicans CaCi-2 + fluconazole, Alamar Blue growth, 48 h
Experiment: Candida CaCi-2 growth reduction under fluconazole – CaCi-2 strain, Alamar Blue, dry powder, set 5, confirmation (AID 493150)
Conditions: not given
Procedure, shortened: (§1)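 Assay system: clinical Candida albicans isolate CaCi-2, resistant to fluconazole; amount: inoculum OD600 0.00015; medium: RPMI-based defined growth medium buffered with MOPS; also added: fluconazole 8 µg/mL; incubation: 48 h humidified 37 °C exposure, 2 h room-temperature dye step; detection: Alamar Blue fluorescence, 1:200 final dye, Ex 544 nm, Em 590 nm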
COC(=O)Cn1nc(-c2cccc(OC)c2)c2ccccc21 showed an AC50 of 0.44 µM.
With COC(=O)Cn1nc(-c2ccccc2)c2cc(C)ccc21 the AC50 was 3.28 µM.
Work on COC(=O)Cn1nc(-c2ccc(OC)cc2)c2ccccc21 yielded an AC50 of 4.22 µM.
Compound COC(=O)Cn1nc(-c2cccc(F)c2)c2ccccc21 has an AC50 of 1.41 µM.
With COC(=O)Cn1nc(-c2ccccc2)c2cc(F)ccc21 the AC50 was 4.63 µM.
Compound COC(=O)Cn1nc(-c2ccccc2)c2ccc(Cl)cc21 has an AC50 of 3.79 µM.
COC(=O)Cn1nc(-c2ccccc2)c2ccccc21 showed an AC50 of 1.2 µM.
In the case of COC(=O)Cn1nc(-c2cccc(C)c2)c2ccccc21, the AC50 is reported as 0.647 µM.
With COC(=O)Cn1nc(-c2ccc(F)cc2)c2ccccc21 the AC50 was 5.61 µM.
For O=C(Cn1c2ccccc2c2nc3n(c(=O)c21)CCS3)N1CCCC1, the AC50 was 1.04 µM and 1.87 µM.
With COC(=O)Cn1nc(-c2ccccc2OC)c2ccccc21 the AC50 was 6.22 µM.
With COC(=O)Cn1nc(-c2ccccc2)c2ccc(F)cc21 the AC50 was 5.1 µM.
Work on COC(=O)Cn1nc(-c2ccccc2)c2ccc(OC)cc21 yielded an AC50 of 7.51 µM.
In the case of COC(=O)Cn1c2ccccc2c2nc3n(c(=O)c21)CCS3, the AC50 is reported as 3.83 µM.
COC(=O)Cn1nc(-c2ccccc2)c2ccc(C)cc21 showed an AC50 of 3.14 µM.
COC(=O)Cn1nc(-c2ccccc2)c2cc(OC)ccc21 gave an AC50 of 10.4 µM.

Test system: not listed separately
Experiment: as above
Conditions: C. albicans CaCi-2 + fluconazole, Alamar Blue growth, 48 h; at 10 µM (top of the series)
Procedure, shortened: as §1
In the case of COC(=O)Cn1nc(-c2cncnc2)c2ccccc21, the activity change, negative = inhibition is reported as -5.14% (inactive).

Same assay, conditions: C. albicans CaCi-2 (fluconazole-resistant clinical isolate) + fluconazole, Alamar Blue growth, 48 h; at 12 µM (top of the series)
With COC(=O)Cn1nc(-c2ccc(C(F)(F)F)cc2)c2ccccc21 the activity change, negative = inhibition was -0.629% (inactive).
For O=C(Cn1nc(-c2ccccc2)c2ccccc21)Oc1ccccc1, the activity change, negative = inhibition was -4.43% (inactive).
With CCOC(=O)Cn1nc(-c2ccccc2)c2ccccc21 the activity change, negative = inhibition was 4.8% (inactive).
With COC(=O)CCn1nc(-c2ccccc2)c2ccccc21 the activity change, negative = inhibition was 1.2% (inactive).
With CC(C)(C)OC(=O)Cn1nc(-c2ccccc2)c2ccccc21 the activity change, negative = inhibition was 17.1% (inactive).
For N#CCn1nc(-c2ccccc2)c2ccccc21, the activity change, negative = inhibition was -18.5% (inactive).
With COC(=O)Cn1nc(-c2ccccc2)c2ccc(C#N)cc21 the activity change, negative = inhibition was -14.7% (inactive).
For CC(C)OC(=O)Cn1nc(-c2ccccc2)c2ccccc21, the activity change, negative = inhibition was 11.7% (inactive).
In the case of COCCn1nc(-c2ccccc2)c2ccccc21, the activity change, negative = inhibition is reported as -9.42% (inactive).
With c1ccc(-c2nn(Cc3nn[nH]n3)c3ccccc23)cc1 the activity change, negative = inhibition was -7.06% (inactive).
In the case of c1ccc(-c2nn(Cc3ncco3)c3ccccc23)cc1, the activity change, negative = inhibition is reported as 1.86% (inactive).
